# Reference: ChEMBL document CHEMBL4266056, “Discovery and Pharmacology of a Novel Somatostatin Subtype 5 (SSTR5) Antagonist: Synergy with DPP-4 Inhibition” (ACS Med Chem Lett, 2018)
# pIC50: −log10 of the molar value.
# Test system: not listed separately
# Assay: Half life in mouse
# Type: ADME, organism-based
# Settings: in vivo
row,half-life [h],SMILES
1,1.7,CCOc1cc(CN2CC[C@H]3C(Nc4nc5ccc(C(=O)O)cc5o4)CC[C@H]32)cc(OCC)c1-c1ccc(F)cc1 (relative stereo)

# Molecular target: Somatostatin receptor type 3 (Homo sapiens, UniProt P32745)
# Assay: Antagonist activity at human SSTR3 expressed in CHO-K1 cell membranes
# Type: functional, cell-based
# Settings: not given
# How it was run: (§1)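 Counter-screen by filtration membrane binding: competitive displacement of radiolabeled SST-28 from cell membranes expressing human SSTR1, SSTR2, SSTR3 or SSTR4. The IC50 is the mean of at least duplicate experiments within a maximal threefold range.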
# Chain of Somatostatin receptor type 3 (P32745 whole entry): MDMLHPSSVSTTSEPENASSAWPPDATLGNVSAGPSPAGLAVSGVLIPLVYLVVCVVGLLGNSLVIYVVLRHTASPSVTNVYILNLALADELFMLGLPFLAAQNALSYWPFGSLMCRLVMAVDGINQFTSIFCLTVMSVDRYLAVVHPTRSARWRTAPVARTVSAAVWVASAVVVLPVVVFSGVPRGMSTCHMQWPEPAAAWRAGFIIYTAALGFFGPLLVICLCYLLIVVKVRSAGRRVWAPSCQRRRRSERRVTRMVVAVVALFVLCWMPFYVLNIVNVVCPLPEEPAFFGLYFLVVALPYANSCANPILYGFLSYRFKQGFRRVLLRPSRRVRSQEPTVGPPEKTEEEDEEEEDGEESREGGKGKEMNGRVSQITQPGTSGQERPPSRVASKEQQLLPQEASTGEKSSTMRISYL
row,pIC50,SMILES
1,6.92,CCOc1cc(CN2CCC(c3ncc(-c4ccc(F)cc4)[nH]3)CC2)cc(OCC)c1-c1ccc(F)cc1

# Molecular target: T1, Somatostatin receptor type 5 (Homo sapiens, UniProt P35346)
# Assay: Displacement of (3-125I-Tyr11)-SRIF-28 from human SSTR5 expressed in CHO-K1 cell membranes by filtration binding assay
# Settings: not given
# T1 sequence (P35346 whole entry): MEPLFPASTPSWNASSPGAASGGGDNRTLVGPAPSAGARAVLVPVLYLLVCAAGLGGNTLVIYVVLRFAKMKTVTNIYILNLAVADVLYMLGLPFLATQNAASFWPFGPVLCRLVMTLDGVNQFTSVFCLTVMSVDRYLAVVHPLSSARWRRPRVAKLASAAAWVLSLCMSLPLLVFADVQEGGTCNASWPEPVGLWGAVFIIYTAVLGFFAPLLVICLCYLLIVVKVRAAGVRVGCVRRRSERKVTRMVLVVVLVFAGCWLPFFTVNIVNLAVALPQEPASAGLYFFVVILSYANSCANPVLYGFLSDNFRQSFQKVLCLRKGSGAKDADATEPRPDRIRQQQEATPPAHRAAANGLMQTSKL
row,SMILES,pIC50
1,CCOc1cc(CN2CCC3(CC2)NC(=O)NC3=O)cc(OCC)c1-c1ccc(F)cc1,7.08
2,CCOc1cc(CN2CCC(NC(=O)c3cncc(C)c3)CC2)cc(OCC)c1-c1ccc(F)cc1,8.89
3,CCOc1cc(CN2CCC(Oc3nccc(Cl)n3)CC2)cc(OCC)c1-c1ccc(F)cc1,7.68
4,CCOc1cc(CN2CC[C@H]3C(Nc4nc5ccc(C(=O)O)cc5o4)CC[C@H]32)cc(OCC)c1-c1ccc(F)cc1 (relative stereo),8.60
5,CCOc1cc(CN2CCC3(CC2)CC(Cc2ccc(F)cc2)C(=O)O3)cc(OCC)c1-c1ccc(F)cc1 (racemic),8.80

# Further molecules by rising pIC50, results first:
row,pIC50,SMILES
1,7.89,CCOc1cc(CN2CCC3(CC2)CCN(S(=O)(=O)c2cccnc2)CC3)cc(OCC)c1-c1ccc(F)cc1
2,8.12,CCOc1cc(CN2CCC(c3ncc(-c4ccc(F)cc4)[nH]3)CC2)cc(OCC)c1-c1ccc(F)cc1
3,8.54,CCOc1cc(CN2CCC(COc3cccc4cccnc34)CC2)cc(OCC)c1-c1ccc(F)cc1
4,9.15,CCOc1cc(CN2CCC(C3CCN(S(=O)(=O)c4ccccc4)CC3)CC2)cc(OCC)c1-c1ccc(F)cc1

# Molecular target: Voltage-gated inwardly rectifying potassium channel KCNH2 (Homo sapiens, UniProt Q12809)
# Assay: Inhibition of MK-499 binding to human ERG
# Settings: not given
# Chain of Voltage-gated inwardly rectifying potassium channel KCNH2 (Q12809 whole entry): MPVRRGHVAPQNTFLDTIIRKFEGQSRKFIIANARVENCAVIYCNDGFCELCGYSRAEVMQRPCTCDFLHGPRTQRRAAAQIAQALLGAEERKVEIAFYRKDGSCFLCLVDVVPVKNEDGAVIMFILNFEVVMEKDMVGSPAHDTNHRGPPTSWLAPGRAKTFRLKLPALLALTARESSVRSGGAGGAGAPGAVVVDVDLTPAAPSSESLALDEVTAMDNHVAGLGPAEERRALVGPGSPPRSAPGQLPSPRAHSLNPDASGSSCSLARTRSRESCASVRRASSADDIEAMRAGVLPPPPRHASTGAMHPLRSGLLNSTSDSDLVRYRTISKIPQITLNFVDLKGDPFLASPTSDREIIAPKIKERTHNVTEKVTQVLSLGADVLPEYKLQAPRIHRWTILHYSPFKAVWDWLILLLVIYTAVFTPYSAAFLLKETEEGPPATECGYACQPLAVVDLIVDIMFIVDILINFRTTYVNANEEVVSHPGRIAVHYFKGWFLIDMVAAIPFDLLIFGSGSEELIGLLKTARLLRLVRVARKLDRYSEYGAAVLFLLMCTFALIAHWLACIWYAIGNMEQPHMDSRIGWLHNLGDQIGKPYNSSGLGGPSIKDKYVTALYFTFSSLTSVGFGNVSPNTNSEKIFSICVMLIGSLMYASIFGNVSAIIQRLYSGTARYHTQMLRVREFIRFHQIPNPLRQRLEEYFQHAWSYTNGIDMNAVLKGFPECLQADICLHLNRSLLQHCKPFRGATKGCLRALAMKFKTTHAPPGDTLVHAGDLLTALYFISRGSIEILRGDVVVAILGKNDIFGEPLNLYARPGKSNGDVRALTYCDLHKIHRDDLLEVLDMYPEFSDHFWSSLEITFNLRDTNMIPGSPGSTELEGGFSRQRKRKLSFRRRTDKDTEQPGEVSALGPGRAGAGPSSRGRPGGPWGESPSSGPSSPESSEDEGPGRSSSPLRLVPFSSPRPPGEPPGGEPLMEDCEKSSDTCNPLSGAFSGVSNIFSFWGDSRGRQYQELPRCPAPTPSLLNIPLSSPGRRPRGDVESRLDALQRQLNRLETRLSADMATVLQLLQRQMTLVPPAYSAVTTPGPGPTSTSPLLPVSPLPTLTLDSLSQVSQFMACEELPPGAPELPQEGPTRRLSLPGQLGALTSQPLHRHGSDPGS
row,SMILES,pIC50
1,CCOc1cc(CN2CCC3(CC2)NC(=O)NC3=O)cc(OCC)c1-c1ccc(F)cc1,4.60
2,CCOc1cc(CN2CCC3(CC2)CCN(S(=O)(=O)c2cccnc2)CC3)cc(OCC)c1-c1ccc(F)cc1,6.68
3,CCOc1cc(CN2CCC(NC(=O)c3cncc(C)c3)CC2)cc(OCC)c1-c1ccc(F)cc1,5.77
4,CCOc1cc(CN2CCC(c3ncc(-c4ccc(F)cc4)[nH]3)CC2)cc(OCC)c1-c1ccc(F)cc1,6.59
5,CCOc1cc(CN2CCC(COc3cccc4cccnc34)CC2)cc(OCC)c1-c1ccc(F)cc1,6.68
6,CCOc1cc(CN2CCC(C3CCN(S(=O)(=O)c4ccccc4)CC3)CC2)cc(OCC)c1-c1ccc(F)cc1,6.66
7,CCOc1cc(CN2CC[C@H]3C(Nc4nc5ccc(C(=O)O)cc5o4)CC[C@H]32)cc(OCC)c1-c1ccc(F)cc1 (relative stereo),4.82

# Test system: Mus musculus
# Assay: Drug uptake in mouse whole blood at 30 mg/kg, po measured at […]
# Settings: not given
row,concentration at […] [µM],SMILES
1,0.46,CCOc1cc(CN2CCC3(CC2)NC(=O)NC3=O)cc(OCC)c1-c1ccc(F)cc1
2,0.092,CCOc1cc(CN2CCC(C3CCN(S(=O)(=O)c4ccccc4)CC3)CC2)cc(OCC)c1-c1ccc(F)cc1
3,0.76,CCOc1cc(CN2CC[C@H]3C(Nc4nc5ccc(C(=O)O)cc5o4)CC[C@H]32)cc(OCC)c1-c1ccc(F)cc1 (relative stereo)

# Test system: not listed separately
# Assay: Oral bioavailability in mouse
# Type: ADME, organism-based
# Settings: in vivo
row,bioavailability [%],SMILES
1,13,CCOc1cc(CN2CCC(C3CCN(S(=O)(=O)c4ccccc4)CC3)CC2)cc(OCC)c1-c1ccc(F)cc1
2,48,CCOc1cc(CN2CC[C@H]3C(Nc4nc5ccc(C(=O)O)cc5o4)CC[C@H]32)cc(OCC)c1-c1ccc(F)cc1 (relative stereo)

# Molecular target: T2, Somatostatin receptor type 5 (Mus musculus, UniProt O08858)
# T2 sequence (O08858 whole entry): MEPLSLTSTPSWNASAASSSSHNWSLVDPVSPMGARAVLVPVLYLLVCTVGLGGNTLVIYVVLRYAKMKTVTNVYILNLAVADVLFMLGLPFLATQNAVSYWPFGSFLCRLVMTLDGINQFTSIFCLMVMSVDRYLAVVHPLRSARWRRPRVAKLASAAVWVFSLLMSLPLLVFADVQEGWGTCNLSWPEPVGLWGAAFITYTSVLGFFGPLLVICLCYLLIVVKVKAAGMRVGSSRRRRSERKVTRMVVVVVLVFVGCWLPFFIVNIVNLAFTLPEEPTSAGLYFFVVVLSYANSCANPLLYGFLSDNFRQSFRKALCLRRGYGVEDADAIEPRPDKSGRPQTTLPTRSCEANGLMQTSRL
# Assay: Antagonist activity at mouse SSTR5 expressed in CHO-K1 cell membranes assessed as reduction in SST-28-induced inhibition of forskolin-stimulated cAMP accumulation by LANCE assay
# Type: functional, cell-based
# Settings: not given
row,SMILES,pIC50
1,CCOc1cc(CN2CCC3(CC2)NC(=O)NC3=O)cc(OCC)c1-c1ccc(F)cc1,8.13
2,CCOc1cc(CN2CCC(NC(=O)c3cncc(C)c3)CC2)cc(OCC)c1-c1ccc(F)cc1,8.57
3,CCOc1cc(CN2CC[C@H]3C(Nc4nc5ccc(C(=O)O)cc5o4)CC[C@H]32)cc(OCC)c1-c1ccc(F)cc1 (relative stereo),8.21

# Continued, values first:
row,pIC50,SMILES
1,7.01,CCOc1cc(CN2CCC(c3ncc(-c4ccc(F)cc4)[nH]3)CC2)cc(OCC)c1-c1ccc(F)cc1
2,8.15,CCOc1cc(CN2CCC(COc3cccc4cccnc34)CC2)cc(OCC)c1-c1ccc(F)cc1
3,7.55,CCOc1cc(CN2CCC(C3CCN(S(=O)(=O)c4ccccc4)CC3)CC2)cc(OCC)c1-c1ccc(F)cc1

# Molecular target: T1, Somatostatin receptor type 5
# Assay: Antagonist activity at human SSTR5 expressed in CHO-K1 cell membranes assessed as reduction in SST-28-induced inhibition of forskolin-stimulated cAMP accumulation by LANCE assay
# Type: functional, cell-based
# Settings: not given
row,SMILES,pIC50
1,CCOc1cc(CN2CCC3(CC2)NC(=O)NC3=O)cc(OCC)c1-c1ccc(F)cc1,6.96
2,CCOc1cc(CN2CCC(NC(=O)c3cncc(C)c3)CC2)cc(OCC)c1-c1ccc(F)cc1,8.51
3,CCOc1cc(CN2CCC(Oc3nccc(Cl)n3)CC2)cc(OCC)c1-c1ccc(F)cc1,7.14
4,CCOc1cc(CN2CC[C@H]3C(Nc4nc5ccc(C(=O)O)cc5o4)CC[C@H]32)cc(OCC)c1-c1ccc(F)cc1 (relative stereo),8.35
5,CCOc1cc(CN2CCC3(CC2)CC(Cc2ccc(F)cc2)C(=O)O3)cc(OCC)c1-c1ccc(F)cc1 (racemic),7.17

# Next, values leading:
row,pIC50,SMILES
1,7.59,CCOc1cc(CN2CCC3(CC2)CCN(S(=O)(=O)c2cccnc2)CC3)cc(OCC)c1-c1ccc(F)cc1
2,6.61,CCOc1cc(CN2CCC(c3ncc(-c4ccc(F)cc4)[nH]3)CC2)cc(OCC)c1-c1ccc(F)cc1
3,7.17,CCOc1cc(CN2CCC(COc3cccc4cccnc34)CC2)cc(OCC)c1-c1ccc(F)cc1
4,8.07,CCOc1cc(CN2CCC(C3CCN(S(=O)(=O)c4ccccc4)CC3)CC2)cc(OCC)c1-c1ccc(F)cc1

# Molecular target: T2, Somatostatin receptor type 5
# Assay: Displacement of (3-125I-Tyr11)-SRIF-28 from mouse SSTR5 expressed in CHO-K1 cell membranes by filtration binding assay
# Settings: not given
row,SMILES,pIC50
1,CCOc1cc(CN2CCC3(CC2)NC(=O)NC3=O)cc(OCC)c1-c1ccc(F)cc1,7.49
2,CCOc1cc(CN2CCC(NC(=O)c3cncc(C)c3)CC2)cc(OCC)c1-c1ccc(F)cc1,9.00
3,CCOc1cc(CN2CCC(Oc3nccc(Cl)n3)CC2)cc(OCC)c1-c1ccc(F)cc1,7.89
4,CCOc1cc(CN2CC[C@H]3C(Nc4nc5ccc(C(=O)O)cc5o4)CC[C@H]32)cc(OCC)c1-c1ccc(F)cc1 (relative stereo),7.80
5,CCOc1cc(CN2CCC3(CC2)CC(Cc2ccc(F)cc2)C(=O)O3)cc(OCC)c1-c1ccc(F)cc1 (racemic),8.60

# Next, values leading:
row,pIC50,SMILES
1,8.57,CCOc1cc(CN2CCC(c3ncc(-c4ccc(F)cc4)[nH]3)CC2)cc(OCC)c1-c1ccc(F)cc1
2,9.22,CCOc1cc(CN2CCC(COc3cccc4cccnc34)CC2)cc(OCC)c1-c1ccc(F)cc1
3,9.10,CCOc1cc(CN2CCC(C3CCN(S(=O)(=O)c4ccccc4)CC3)CC2)cc(OCC)c1-c1ccc(F)cc1

# Test system: Mus musculus
# Assay: Antidiabetic activity in HFD fed C57BL/6N mouse assessed as decrease in blood glucose AUC at 30 mg/kg administered as single oral dose pretreated for 60 mins followed by glucose challenge measured after 120 mins by OGTT
# Type: functional
# Set-up: scale not given: the % may be the effect or the level left
# Settings: not given
# How it was run: (§2)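 Male C57BL/6 mice were fed HFD (D12492) for 21 days, n=3. Compound was given orally 1 h before an oral glucose load, and blood glucose was followed over 0-120 min. Read-out is the decrease in glucose AUC versus vehicle.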
row,SMILES,Activity [%]
1,CCOc1cc(CN2CCC3(CC2)NC(=O)NC3=O)cc(OCC)c1-c1ccc(F)cc1,54
2,CCOc1cc(CN2CCC(C3CCN(S(=O)(=O)c4ccccc4)CC3)CC2)cc(OCC)c1-c1ccc(F)cc1,60
3,CCOc1cc(CN2CC[C@H]3C(Nc4nc5ccc(C(=O)O)cc5o4)CC[C@H]32)cc(OCC)c1-c1ccc(F)cc1 (relative stereo),56

# Molecular target: Somatostatin receptor type 1 (Homo sapiens, UniProt P30872)
# Assay: Antagonist activity at human SSTR1 expressed in CHO-K1 cell membranes
# Type: functional, cell-based
# Settings: not given
# How it was run: as §1
# Chain of Somatostatin receptor type 1 (P30872 whole entry): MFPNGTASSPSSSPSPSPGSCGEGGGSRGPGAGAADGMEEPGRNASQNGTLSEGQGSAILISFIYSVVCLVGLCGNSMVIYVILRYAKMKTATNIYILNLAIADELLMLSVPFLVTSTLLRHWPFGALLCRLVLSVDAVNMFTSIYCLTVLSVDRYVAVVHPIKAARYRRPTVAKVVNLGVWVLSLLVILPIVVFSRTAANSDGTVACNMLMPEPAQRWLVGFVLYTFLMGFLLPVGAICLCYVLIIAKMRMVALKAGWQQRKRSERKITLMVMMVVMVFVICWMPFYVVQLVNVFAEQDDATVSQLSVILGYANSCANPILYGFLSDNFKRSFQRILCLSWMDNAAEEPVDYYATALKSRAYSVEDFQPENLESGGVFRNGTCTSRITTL
row,pIC50,SMILES
1,> 6.52,CCOc1cc(CN2CCC(NC(=O)c3cncc(C)c3)CC2)cc(OCC)c1-c1ccc(F)cc1
2,5.22,CCOc1cc(CN2CC[C@H]3C(Nc4nc5ccc(C(=O)O)cc5o4)CC[C@H]32)cc(OCC)c1-c1ccc(F)cc1 (relative stereo)

# Test system: Mus musculus
# Assay: Antidiabetic activity in HFD fed C57BL/6N mouse assessed as decrease in blood glucose AUC at 10 mg/kg administered as single oral dose pretreated for 60 mins followed by glucose challenge measured after 120 mins by OGTT
# Type: functional
# Set-up: scale not given: the % may be the effect or the level left
# Settings: not given
# How it was run: as §2
row,SMILES,Activity [%]
1,CCOc1cc(CN2CCC(NC(=O)c3cncc(C)c3)CC2)cc(OCC)c1-c1ccc(F)cc1,87
